Measurements reported in ChEMBL document CHEMBL2380222, “Arylsulfonamide pyrimidines as VLA-4 antagonists” (Bioorg Med Chem Lett, 2013).
pIC50: −log10 of the molar value. Blank lines part the entries; values can stand above or below the molecule they belong to. Active and inactive are the calls of the source. No cut-off for these calls is given here.

What was measured:
[1] = Plasma concentration in po dosed Sprague-Dawley rat after 12 hrs; format: ADME, organism-based
[2] = AUC in iv dosed Sprague-Dawley rat; format: ADME, organism-based; details: plasma
[3] = AUC in po dosed Sprague-Dawley rat; format: ADME, organism-based; details: plasma
[4] = Oral bioavailability in Sprague-Dawley rat; format: ADME, organism-based; details: in vivo
[5] = Inhibition of VLA-4 (unknown origin) binding to VCAM-1 in human Jurkat TM cells after 30 mins by fibronectin mediated cell adhesion assay; format: cell-based
In short: (§1)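 Calcein-labelled Jurkat TM cells (10^5/well) in Hepes 20 mM, NaCl 140 mM, CaCl2 1 mM, MgCl2 1 mM, 0.3% BSA with activating anti-α4 TS2/16. Cells were preincubated 30 min on wet ice with anti-α5 (5 µg/ml) and a compound dose–response, then bound 35 min at 37 °C, 5% CO2 to human plasma fibronectin-coated wells. Wells were washed 3× and read by fluorescence to give IC50.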

Mus musculus [6] = experiment: Inhibition of Eos influx in Black/6 mouse acute pulmonary cellular influx model at 3 mg/kg, po bid administered 1hr prior and 12 hrs post ova/alum challenge on day 28 and 29 relative to vehicle-treated control; format: functional
In short: (§2)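 Female Black/6 mice were sensitized i.p. with ova/alum on day 1, boosted on day 14, and challenged with aerosolized ova on days 28 and 29. Compound was given by oral gavage (5 ml/kg) twice daily on days 28–29, 1 h before and 12 h after challenge. BAL was collected on day 30, 48 h after the first challenge. Eosinophil influx was reported as % inhibition against vehicle or against PS/2 (anti-α4, 10 mg/kg iv, 2 h before first challenge).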

[7] = Inhibition of VLA-4 binding to VCAM-1 in human Jurkat TM cells after 30 mins by fibronectin mediated cell adhesion assay using BSA; format: cell-based; in short: as §1
[8] = Inhibition of VLA-4 in rat serum binding to VCAM-1 in human Jurkat TM cells after 30 mins by fibronectin mediated cell adhesion assay; format: cell-based; details: 0.5 h
In short: (§3)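 Cells were preincubated 30 min on wet ice with anti-α5 (5 µg/ml) and a compound dose–response, then allowed to bind 35 min at 37 °C, 5% CO2 to human plasma fibronectin-coated wells. Wells were washed 3× and read by fluorescence to give IC50.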

Mus musculus [9] = experiment: Inhibition of Eos influx in Black/6 mouse acute pulmonary cellular influx model at 10 mg/kg, po bid administered 1hr prior and 12 hrs post ova/alum challenge on day 28 and 29 relative to alpha4 antibody PS/2; format: functional; in short: as §2
[10] = Inhibition of VLA-4 in human serum binding to VCAM-1 in human Jurkat TM cells after 30 mins by fibronectin mediated cell adhesion assay; format: cell-based; details: 0.5 h; in short: as §3
Mus musculus [11] = experiment: Inhibition of Eos influx in Black/6 mouse acute pulmonary cellular influx model at 10 mg/kg, po bid administered 1hr prior and 12 hrs post ova/alum challenge on day 28 and 29 relative to vehicle-treated control; format: functional; in short: as §2
Mus musculus [12] = experiment: Inhibition of Eos influx in Black/6 mouse acute pulmonary cellular influx model at 3 mg/kg, po bid administered 1hr prior and 12 hrs post ova/alum challenge on day 28 and 29 relative to PS/2; format: functional; in short: as §2
[13] = Inhibition of VLA-4 in mouse serum binding to VCAM-1 in human Jurkat TM cells after 30 mins by fibronectin mediated cell adhesion assay; format: cell-based; details: 0.5 h
Rattus norvegicus [14] = experiment: Antirheumatic activity in Lewis rat collagen induced arthritis model assessed as ankle histology at 3 to 30 mg/kg, po bid for 21 days; format: functional, organism-based
In short: (§4)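 Female Lewis rats developing type II collagen arthritis were dosed prophylactically by oral gavage, bid, at 3, 10 or 30 mg/kg for 21 days. A separate arm received methotrexate 0.05 mg/kg po qd, alone or combined. Read-outs were ankle caliper measurements as AUC, terminal hind paw weights, body weight and ankle/knee histology. Only animals with definite clinical and histopathologic disease were analysed.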

Rattus norvegicus [15] = experiment: Antiarthritic activity in Lewis rat collagen induced arthritis model assessed as bone resorbtion at 3 to 30 mg/kg, po bid for 21 days; format: functional, organism-based; in short: as §4
Rattus norvegicus [16] = experiment: Antiarthritic activity in Lewis rat collagen induced arthritis model assessed as inhibition of AUC for ankle swelling at 3 mg/kg, po bid for 21 days; format: functional; details: 504 h, read-out: INH; in short: as §4
Rattus norvegicus [17] = experiment: Antiarthritic activity in Lewis rat collagen induced arthritis model assessed as final paw weight at 3 mg/kg, po bid for 21 days; format: functional, organism-based; set-up: dose 3 mg/kg; in short: as §4
[18] = target: Integrin alpha-L/beta-2 (LFA-1) (Homo sapiens, UniProt P05107+P20701); experiment: Inhibition of integrin alphaLbeta2 (unknown origin) binding to ICAM in human 8866 cells after 30 mins by ICAM mediated cell adhesion assay
Integrin alpha-5/beta-1 = Integrin alpha-5/beta-1 (Homo sapiens, UniProt P05556+P08648); experiment: Inhibition of integrin alpha5beta1 (unknown origin) binding to fibronectin in human THP1 cells after 30 mins by fibronectin mediated cell adhesion assay
Rattus norvegicus [19] = experiment: Antiarthritic activity in Lewis rat collagen induced arthritis model at 3 to 30 mg/kg, po bid for 21 days; format: functional, organism-based; in short: as §4
Integrin alpha-V/beta-1 = Integrin alpha-V/beta-1 (Homo sapiens, UniProt P05556+P06756); experiment: Inhibition of integrin alphaVbeta1 (unknown origin) binding to mouse OPN-HIS after 30 mins by fibronectin mediated cell adhesion assay; format: protein-complex assay
Rattus norvegicus [20] = experiment: Antirheumatic activity in Lewis rat collagen induced arthritis model assessed as ankle histology at 0.05 mg/kg, po bid for 21 days; format: functional, organism-based; set-up: dose 0.05 mg/kg
Mus musculus [21] = experiment: Inhibition of Eos influx in Black/6 mouse acute pulmonary cellular influx model at 1 mg/kg, po bid administered 1hr prior and 12 hrs post ova/alum challenge on day 28 and 29 relative to alpha4 antibody PS/2; format: functional
In short: (§5)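 Female Black/6 mice were sensitized i.p. with ova/alum on day 1, boosted on day 14 and challenged with aerosolized ova and alum on days 28 and 29. Dosing was oral gavage (5 ml/kg) twice daily on days 28–29, 1 h before and 12 h after challenge. Reference anti-α4 antibody PS/2 was given iv at 10 mg/kg, 2 h before the first challenge. Bronchoalveolar lavage eosinophils were counted on day 30 (48 h after the first challenge) as % inhibition.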

Rattus norvegicus [22] = experiment: Antiarthritic activity in Lewis rat collagen induced arthritis model assessed as final paw weight at 10 to 30 mg/kg, po bid for 21 days; format: functional, organism-based; in short: as §4
Cavia porcellus = experiment: Antiinflammatory activity in guinea pig at 30 to 300 mg/kg, po bid for 12 days; format: functional, organism-based
In short: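 Guinea pig EAE: animals were immunized, and only those with established disease (clinical score >0) were randomized at 16–18 days post-immunization. Oral dosing was bid for 12 days at 30 or 300 mg/kg. Natalizumab was given every other day as comparator. The read-out was clinical score over the treatment period.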

Rattus norvegicus [23] = experiment: Antiarthritic activity in Lewis rat collagen induced arthritis model assessed as cartilage destruction at 3 to 30 mg/kg, po bid for 21 days; format: functional, organism-based; in short: as §4
Mus musculus [24] = experiment: Inhibition of Eos influx in Black/6 mouse acute pulmonary cellular influx model at 1 mg/kg, po bid administered 1hr prior and 12 hrs post ova/alum challenge on day 28 and 29 relative to vehicle-treated control; format: functional; in short: as §5
Rattus norvegicus [25] = experiment: Antiarthritic activity in Lewis rat collagen induced arthritis model assessed as AUC for ankle swelling at 10 to 30 mg/kg, po bid for 21 days; format: functional, organism-based; in short: as §4

Integrin alpha-L/beta-2 (LFA-1), sequence (P20701 whole entry): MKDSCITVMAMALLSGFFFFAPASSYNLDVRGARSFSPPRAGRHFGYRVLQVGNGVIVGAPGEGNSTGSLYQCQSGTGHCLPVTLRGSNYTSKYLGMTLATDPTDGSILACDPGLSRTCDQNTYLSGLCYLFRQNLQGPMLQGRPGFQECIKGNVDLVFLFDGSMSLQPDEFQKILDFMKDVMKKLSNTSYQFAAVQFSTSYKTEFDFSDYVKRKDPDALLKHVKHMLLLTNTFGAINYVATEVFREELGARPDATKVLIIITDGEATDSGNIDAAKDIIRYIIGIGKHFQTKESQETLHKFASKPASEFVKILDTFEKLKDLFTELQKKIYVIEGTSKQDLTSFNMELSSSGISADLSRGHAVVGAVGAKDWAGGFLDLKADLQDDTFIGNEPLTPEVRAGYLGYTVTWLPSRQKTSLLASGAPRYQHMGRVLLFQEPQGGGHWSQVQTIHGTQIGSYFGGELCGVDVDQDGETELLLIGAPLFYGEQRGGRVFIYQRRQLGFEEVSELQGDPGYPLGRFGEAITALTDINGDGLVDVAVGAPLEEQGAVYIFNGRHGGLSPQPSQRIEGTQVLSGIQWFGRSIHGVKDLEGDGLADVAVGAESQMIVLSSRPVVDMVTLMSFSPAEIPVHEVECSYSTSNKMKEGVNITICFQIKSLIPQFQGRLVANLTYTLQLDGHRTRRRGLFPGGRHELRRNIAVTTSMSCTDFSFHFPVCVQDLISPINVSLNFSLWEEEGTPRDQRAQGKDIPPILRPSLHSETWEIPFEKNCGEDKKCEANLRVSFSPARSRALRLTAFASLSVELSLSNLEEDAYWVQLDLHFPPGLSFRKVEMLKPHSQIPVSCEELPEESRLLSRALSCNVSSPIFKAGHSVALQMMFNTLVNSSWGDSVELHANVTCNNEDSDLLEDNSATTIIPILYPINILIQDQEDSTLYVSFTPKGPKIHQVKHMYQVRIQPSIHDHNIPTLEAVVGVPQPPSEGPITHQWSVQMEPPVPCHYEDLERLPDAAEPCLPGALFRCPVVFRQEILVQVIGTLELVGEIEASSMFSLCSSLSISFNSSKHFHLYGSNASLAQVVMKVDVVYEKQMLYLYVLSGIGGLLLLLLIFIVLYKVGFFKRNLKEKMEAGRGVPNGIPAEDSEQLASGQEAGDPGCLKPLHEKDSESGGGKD
Integrin alpha-L/beta-2 (LFA-1), sequence (P05107 whole entry): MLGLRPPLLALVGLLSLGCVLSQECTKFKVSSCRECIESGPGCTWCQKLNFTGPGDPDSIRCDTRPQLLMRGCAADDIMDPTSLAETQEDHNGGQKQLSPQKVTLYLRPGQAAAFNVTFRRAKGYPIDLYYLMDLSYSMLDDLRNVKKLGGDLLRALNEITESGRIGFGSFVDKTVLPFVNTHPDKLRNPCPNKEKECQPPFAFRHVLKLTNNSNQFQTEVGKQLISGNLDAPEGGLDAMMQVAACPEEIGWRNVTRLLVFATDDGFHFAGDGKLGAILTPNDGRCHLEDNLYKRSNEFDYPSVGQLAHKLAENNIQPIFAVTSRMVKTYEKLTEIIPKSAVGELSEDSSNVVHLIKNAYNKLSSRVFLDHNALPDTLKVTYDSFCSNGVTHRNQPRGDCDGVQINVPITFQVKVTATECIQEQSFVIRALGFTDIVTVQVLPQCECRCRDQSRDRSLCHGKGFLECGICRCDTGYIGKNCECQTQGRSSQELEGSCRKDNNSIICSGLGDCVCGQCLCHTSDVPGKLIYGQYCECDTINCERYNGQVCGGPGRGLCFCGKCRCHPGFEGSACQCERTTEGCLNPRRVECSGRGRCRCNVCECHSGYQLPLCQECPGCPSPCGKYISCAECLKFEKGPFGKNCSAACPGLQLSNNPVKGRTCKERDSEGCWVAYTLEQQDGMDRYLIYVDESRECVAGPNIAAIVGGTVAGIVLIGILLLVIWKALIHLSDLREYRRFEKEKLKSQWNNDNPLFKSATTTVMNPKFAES
Integrin alpha-V/beta-1, sequence (P05556 21-798 limits assumed): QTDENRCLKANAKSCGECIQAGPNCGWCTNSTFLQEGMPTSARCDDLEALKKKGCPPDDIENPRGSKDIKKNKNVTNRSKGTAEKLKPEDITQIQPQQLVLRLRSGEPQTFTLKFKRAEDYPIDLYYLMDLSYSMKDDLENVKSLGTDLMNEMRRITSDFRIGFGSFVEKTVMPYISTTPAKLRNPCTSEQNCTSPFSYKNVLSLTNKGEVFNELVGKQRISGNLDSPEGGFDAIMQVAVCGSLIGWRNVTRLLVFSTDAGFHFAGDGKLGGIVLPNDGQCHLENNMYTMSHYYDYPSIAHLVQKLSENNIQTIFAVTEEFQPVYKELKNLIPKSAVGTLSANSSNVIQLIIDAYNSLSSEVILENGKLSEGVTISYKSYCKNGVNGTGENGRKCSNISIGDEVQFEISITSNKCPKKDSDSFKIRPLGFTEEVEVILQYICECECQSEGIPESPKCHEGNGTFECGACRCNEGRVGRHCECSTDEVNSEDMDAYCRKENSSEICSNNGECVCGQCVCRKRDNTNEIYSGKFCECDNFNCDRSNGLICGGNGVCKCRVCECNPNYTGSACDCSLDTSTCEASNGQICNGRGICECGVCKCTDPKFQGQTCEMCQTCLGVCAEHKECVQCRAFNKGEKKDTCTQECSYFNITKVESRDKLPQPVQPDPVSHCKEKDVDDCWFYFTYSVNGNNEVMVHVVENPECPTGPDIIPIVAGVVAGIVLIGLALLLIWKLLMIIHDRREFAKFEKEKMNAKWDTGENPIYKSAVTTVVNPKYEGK
Integrin alpha-V/beta-1, sequence (P06756 31-889 limits assumed): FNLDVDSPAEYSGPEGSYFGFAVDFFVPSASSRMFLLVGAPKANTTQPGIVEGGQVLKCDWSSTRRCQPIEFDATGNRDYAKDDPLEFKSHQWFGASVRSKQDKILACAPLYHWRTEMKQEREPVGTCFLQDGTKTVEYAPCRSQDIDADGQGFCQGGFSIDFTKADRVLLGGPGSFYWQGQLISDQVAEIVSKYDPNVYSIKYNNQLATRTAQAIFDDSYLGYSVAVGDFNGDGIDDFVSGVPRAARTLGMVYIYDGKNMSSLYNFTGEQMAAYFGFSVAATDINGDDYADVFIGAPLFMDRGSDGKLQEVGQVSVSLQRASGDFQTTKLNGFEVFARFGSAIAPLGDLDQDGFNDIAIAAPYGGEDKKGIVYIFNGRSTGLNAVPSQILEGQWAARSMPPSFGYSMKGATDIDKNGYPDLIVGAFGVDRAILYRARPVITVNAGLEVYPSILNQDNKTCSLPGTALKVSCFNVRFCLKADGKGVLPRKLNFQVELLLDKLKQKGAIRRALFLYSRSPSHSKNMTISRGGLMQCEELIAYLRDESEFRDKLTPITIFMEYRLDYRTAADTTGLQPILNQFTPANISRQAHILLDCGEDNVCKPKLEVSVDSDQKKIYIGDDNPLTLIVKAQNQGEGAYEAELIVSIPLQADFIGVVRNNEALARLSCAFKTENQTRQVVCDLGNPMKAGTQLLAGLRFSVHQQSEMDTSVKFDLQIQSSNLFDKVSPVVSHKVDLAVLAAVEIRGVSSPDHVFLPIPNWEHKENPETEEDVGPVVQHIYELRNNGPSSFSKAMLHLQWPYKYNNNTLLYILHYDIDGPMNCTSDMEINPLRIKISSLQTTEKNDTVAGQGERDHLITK
Integrin alpha-V/beta-1, sequence (P06756 891-1048 limits assumed): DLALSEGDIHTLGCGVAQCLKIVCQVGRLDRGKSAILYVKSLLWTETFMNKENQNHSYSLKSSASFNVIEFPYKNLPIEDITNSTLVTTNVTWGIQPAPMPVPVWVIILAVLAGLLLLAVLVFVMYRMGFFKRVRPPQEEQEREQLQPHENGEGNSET
Integrin alpha-5/beta-1, sequence (P05556 21-798 limits assumed): as the sequence (P05556 21-798 limits assumed) above
Integrin alpha-5/beta-1, sequence (P08648 42-894 limits assumed): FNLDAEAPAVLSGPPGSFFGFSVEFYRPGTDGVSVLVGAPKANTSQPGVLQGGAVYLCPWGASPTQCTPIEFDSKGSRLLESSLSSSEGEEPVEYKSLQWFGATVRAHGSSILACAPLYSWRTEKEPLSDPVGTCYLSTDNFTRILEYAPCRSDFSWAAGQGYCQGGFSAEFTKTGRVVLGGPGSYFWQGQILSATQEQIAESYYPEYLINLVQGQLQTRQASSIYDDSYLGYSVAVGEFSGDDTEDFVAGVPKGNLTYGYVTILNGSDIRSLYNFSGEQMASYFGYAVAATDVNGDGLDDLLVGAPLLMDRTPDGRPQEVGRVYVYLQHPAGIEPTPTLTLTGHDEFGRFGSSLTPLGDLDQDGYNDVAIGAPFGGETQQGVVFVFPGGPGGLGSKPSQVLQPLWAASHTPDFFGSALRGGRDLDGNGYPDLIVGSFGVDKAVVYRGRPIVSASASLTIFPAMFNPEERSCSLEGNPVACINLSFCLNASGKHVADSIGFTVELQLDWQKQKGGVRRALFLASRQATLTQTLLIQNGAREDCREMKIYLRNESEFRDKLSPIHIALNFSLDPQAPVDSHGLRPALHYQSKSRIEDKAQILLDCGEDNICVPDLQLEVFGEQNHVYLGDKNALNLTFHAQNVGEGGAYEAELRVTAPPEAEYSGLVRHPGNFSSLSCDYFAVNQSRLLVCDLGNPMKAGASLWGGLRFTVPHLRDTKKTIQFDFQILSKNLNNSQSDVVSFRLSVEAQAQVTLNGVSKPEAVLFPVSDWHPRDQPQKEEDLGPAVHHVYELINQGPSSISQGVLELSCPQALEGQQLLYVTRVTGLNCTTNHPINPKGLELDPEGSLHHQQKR
Integrin alpha-5/beta-1, sequence (P08648 895-1049 limits assumed): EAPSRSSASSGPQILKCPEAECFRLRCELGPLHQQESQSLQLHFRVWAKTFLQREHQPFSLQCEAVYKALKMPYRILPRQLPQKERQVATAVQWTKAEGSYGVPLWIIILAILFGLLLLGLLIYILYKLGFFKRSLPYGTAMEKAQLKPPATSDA

concentration at 12 h [1]: 10 ng/mL
AUC [2]: 34000 ng·h/mL
AUC [3]: 6000 ng·h/mL
bioavailability [4]: 16%
pIC50 [5]: 8.70
SMILES: CCN(CC)c1ncc(N(CC)S(=O)(=O)c2ccc(F)cc2)c(N[C@@H](Cc2ccc(OC(=O)N3CCC3)cc2)C(=O)O)n1

SMILES: CCN(CC)c1ncc(N(C(C)C)S(=O)(=O)c2ccc(Cl)cc2)c(N[C@@H](Cc2ccc(OC(=O)N(C)C)cc2)C(=O)O)n1
pIC50 [5]: 8.40

SMILES: CCN(CC)c1ncc(N(CC)S(=O)(=O)c2ccc(F)cc2)c(N[C@@H](Cc2ccc(OC(=O)N(C)C)cc2)C(=O)O)n1
concentration at 12 h [1]: 60 ng/mL
AUC [2]: 32000 ng·h/mL
AUC [3]: 14000 ng·h/mL
bioavailability [4]: 44%
pIC50 [5]: 9.00

SMILES: Cc1ccc(S(=O)(=O)N(C)c2cncnc2N[C@@H](Cc2ccc(OC(=O)N(C)C)cc2)C(=O)O)cc1
pIC50 [5]: 8.70

SMILES: CCN(CC)c1ncc(N(C(C)C)S(=O)(=O)c2ccc(F)c(F)c2)c(N[C@@H](Cc2ccc(OC(=O)N(C)C)cc2)C(=O)O)n1
pIC50 [5]: 8.15

SMILES: CCN(CC)c1ncc(N(C)S(=O)(=O)c2ccc(F)cc2)c(N[C@@H](Cc2ccc(OC(=O)N(C)C)cc2)C(=O)O)n1
concentration at 12 h [1]: 120 ng/mL
AUC [2]: 27000 ng·h/mL
inhibition in vivo at 3 mg/kg (Mus musculus [6]): 3%
pIC50 [7]: 8.70
pIC50 [8]: 6.55
inhibition in vivo at 10 mg/kg (Mus musculus [9]): 80%
pIC50 [10]: 7.35
inhibition in vivo at 10 mg/kg (Mus musculus [11]): 45%
AUC [3]: 20000 ng·h/mL
bioavailability [4]: 74%
inhibition in vivo at 3 mg/kg (Mus musculus [12]): 5%
pIC50 [5]: 8.70
pIC50 [13]: 8.22

SMILES: CCN(CC)c1ncc(N(CC)S(=O)(=O)c2ccc(F)c(F)c2)c(N[C@@H](Cc2ccc(OC(=O)N(C)C)cc2)C(=O)O)n1
concentration at 12 h [1]: 8 ng/mL
AUC [2]: 17000 ng·h/mL
AUC [3]: 4200 ng·h/mL
bioavailability [4]: 24%
pIC50 [5]: 8.40

concentration at 12 h [1]: 100 ng/mL
AUC [2]: 90000 ng·h/mL
AUC [3]: 16000 ng·h/mL
bioavailability [4]: 17%
pIC50 [5]: 8.10
SMILES: CCN(CC)c1ncc(N(C)S(=O)(=O)c2ccc(F)cc2F)c(N[C@@H](Cc2ccc(OC(=O)N3CCCC3)cc2)C(=O)O)n1

concentration at 12 h [1]: 1310 ng/mL
AUC [2]: 156000 ng·h/mL
pIC50 [7]: 8.05
pIC50 [8]: 5.72
pIC50 [18]: < 4.52
pIC50 (Integrin alpha-5/beta-1): < 4.52
pIC50 (Integrin alpha-V/beta-1): 6.30
pIC50 [10]: 5.34
AUC [3]: 88000 ng·h/mL
bioavailability [4]: 56%
pIC50 [5]: 8.10
pIC50 [13]: 7.44
SMILES: C#CCN(c1cnc(N(CC)CC)nc1N[C@@H](Cc1ccc(OC(=O)N2CCCC2)cc1)C(=O)O)S(=O)(=O)c1ccc(F)cc1
inhibition in vivo at 3 mg/kg (Mus musculus [6]): 41%
Activity (Rattus norvegicus [14]): Active
Activity (Rattus norvegicus [15]): Active
inhibition in vivo at 3 mg/kg (Rattus norvegicus [16]): 15%
Activity (Rattus norvegicus [17]): Active
Activity (Rattus norvegicus [19]): Active
Activity (Rattus norvegicus [20]): Active
inhibition in vivo at 1 mg/kg (Mus musculus [21]): 0%
Activity (Rattus norvegicus [22]): Active
Activity (Cavia porcellus): Active
Activity (Rattus norvegicus [23]): Active
inhibition in vivo at 1 mg/kg (Mus musculus [24]): 0%
inhibition in vivo at 3 mg/kg (Mus musculus [12]): 74%
Activity (Rattus norvegicus [25]): Active

SMILES: CN(C)C(=O)Oc1ccc(C[C@H](NC(=O)[C@H]2N(S(=O)(=O)c3cnn(C)c3)CSC2(C)C)C(=O)O)cc1
pIC50 [5]: 8.70
